According to ChEMBL document CHEMBL1148789, “Synthesis and biological activities of new checkpoint kinase 1 inhibitors structurally related to granulatimide” (J Med Chem, 2007):
Activity calls are given as the source filed them. The rule behind the calls is not given here.

Molecular target: T1, Proto-oncogene tyrosine-protein kinase Src (Homo sapiens, UniProt P12931)
Assay: Inhibition of Src at 10 uM
Summary of the method: (§1)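 Started by adding cosubstrate (40 µM ATP stock with [33P]γ-ATP); 20 min at 30 °C. Stopped with 0.85% orthophosphoric acid, filtered on phosphocellulose, washed, then scintillation counted. Percent inhibition at 10 µM; IC50 reported.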

T1 sequence (P12931 2-536 limits assumed): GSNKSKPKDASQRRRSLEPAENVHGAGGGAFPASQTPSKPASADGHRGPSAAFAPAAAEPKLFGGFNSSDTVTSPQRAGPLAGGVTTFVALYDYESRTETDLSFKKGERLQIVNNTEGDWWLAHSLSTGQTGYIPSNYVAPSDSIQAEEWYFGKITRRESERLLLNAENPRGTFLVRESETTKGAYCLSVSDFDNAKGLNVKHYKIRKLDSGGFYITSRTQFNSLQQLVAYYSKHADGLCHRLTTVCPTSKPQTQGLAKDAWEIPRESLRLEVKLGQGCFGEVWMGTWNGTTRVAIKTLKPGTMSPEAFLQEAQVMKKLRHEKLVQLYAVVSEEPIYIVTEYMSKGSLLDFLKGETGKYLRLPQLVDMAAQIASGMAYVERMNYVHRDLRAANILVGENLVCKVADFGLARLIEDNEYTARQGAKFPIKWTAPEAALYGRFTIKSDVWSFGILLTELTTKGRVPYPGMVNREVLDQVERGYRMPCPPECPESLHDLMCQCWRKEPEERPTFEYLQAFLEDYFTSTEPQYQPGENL

SMILES	inhibition [%]	Activity
O=C1NC(=O)c2c1c1[nH]cnc1c1[nH]c3ccccc3c21 [GRANULATIMIDE]	58	–
Cc1ccc2[nH]c3c4c(=O)ccc(=O)c4c4c(=O)[nH]c(=O)c4c3c2c1	52.5	–
O=c1[nH]c(=O)c2c1c1[nH]c3ccccc3c1c1c(=O)[nH]c(=O)c21 [BIS-IMIDE A]	–	inactive

Test system: HCT-116
Assay: Antiproliferative activity against human HCT116 cells […] by microculture tetrazolium assay
Format: functional, cell-based
Summary of the method: (§2)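 Human HCT116, human HT29 and murine L1210 tumour cells grown in RPMI 1640 with 10% fetal calf serum, 2 mM L-glutamine, penicillin/streptomycin and 10 mM HEPES pH 7.4. Compounds were taken from 10^-2 M DMSO stocks, diluted 1/100 in RPMI, and cells were exposed continuously to graded concentrations for four doubling times. MTT was added for 4 h at 37 °C and the formazan dissolved in DMSO. IC50 is the concentration lowering optical density 50% versus untreated cells.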

SMILES	IC50 [nM]
CC(C)(C)C(=O)Oc1ccc(O)c2c3c(c4c5ccccc5[nH]c4c12)C(=O)NC3=O	8760
O=C1NC(=O)c2c1c1c(O)ccc(OS(=O)(=O)O)c1c1[nH]c3ccccc3c21	> 50000
Cc1ccc2[nH]c3c4c(=O)ccc(=O)c4c4c(=O)[nH]c(=O)c4c3c2c1	700
Cc1ccc2[nH]c3c4c(OS(=O)(=O)O)ccc(O)c4c4c(c3c2c1)C(=O)NC4=O	> 40000

Molecular target: T2, Serine/threonine-protein kinase Chk1 (Homo sapiens) (UniProt O14757)
T2 sequence (whole entry): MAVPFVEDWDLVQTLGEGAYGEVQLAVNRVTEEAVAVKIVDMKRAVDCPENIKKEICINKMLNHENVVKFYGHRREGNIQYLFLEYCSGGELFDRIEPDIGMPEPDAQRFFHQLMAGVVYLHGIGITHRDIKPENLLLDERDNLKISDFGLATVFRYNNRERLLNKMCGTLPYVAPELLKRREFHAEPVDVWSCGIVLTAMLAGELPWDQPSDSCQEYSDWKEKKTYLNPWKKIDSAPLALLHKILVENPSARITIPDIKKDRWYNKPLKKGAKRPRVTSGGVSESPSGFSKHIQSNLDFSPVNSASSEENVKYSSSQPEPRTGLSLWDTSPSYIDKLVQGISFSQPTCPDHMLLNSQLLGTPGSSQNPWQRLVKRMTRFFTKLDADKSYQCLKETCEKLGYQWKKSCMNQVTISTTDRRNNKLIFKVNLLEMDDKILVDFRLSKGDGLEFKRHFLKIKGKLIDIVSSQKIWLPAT
Assay: Inhibition of human Chk1 expressed in Sf9 cells at 10 uM
Summary of the method: (§3)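 Full-length human Chk1 with an N-terminal GST tag, purified from baculovirus-infected Sf9 cells or purchased. Stopped with orthophosphoric acid and captured on phosphocellulose filters for scintillation counting. Percent inhibition at 10 µM; IC50 from 12 concentrations over 6 logs, duplicate points averaged.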

SMILES	inhibition [%]
CC(C)(C)C(=O)Oc1ccc(O)c2c3c(c4c5ccccc5[nH]c4c12)C(=O)NC3=O	66
O=C1NC(=O)c2c1c1c(O)ccc(OS(=O)(=O)O)c1c1[nH]c3ccccc3c21	62
O=c1ccc(=O)c2c1c1[nH]c3ccccc3c1c1c(=O)[nH]c(=O)c21	86
Cc1ccc2[nH]c3c4c(=O)ccc(=O)c4c4c(=O)[nH]c(=O)c4c3c2c1	86
O=c1[nH]c(=O)c2c1c1[nH]c3ccccc3c1c1c(=O)[nH]c(=O)c21 [BIS-IMIDE A]	94.4
Cc1ccc2[nH]c3c4c(OS(=O)(=O)O)ccc(O)c4c4c(c3c2c1)C(=O)NC4=O	70

Molecular target: T3, Serine/threonine-protein kinase Chk1 (Homo sapiens, UniProt O14757)
T3 sequence (O14757 whole entry): T2 sequence (whole entry)
Assay: Inhibition of human Chk1 expressed in Sf9 cells
Summary of the method: as §3

SMILES	IC50 [nM]
CC(C)(C)C(=O)Oc1ccc(O)c2c3c(c4c5ccccc5[nH]c4c12)C(=O)NC3=O	3700
O=C1NC(=O)c2c1c1c(O)ccc(OS(=O)(=O)O)c1c1[nH]c3ccccc3c21	1790
O=C1NC(=O)c2c1c1[nH]cnc1c1[nH]c3ccccc3c21 [GRANULATIMIDE]	81
O=c1ccc(=O)c2c1c1[nH]c3ccccc3c1c1c(=O)[nH]c(=O)c21	269
Cc1ccc2[nH]c3c4c(=O)ccc(=O)c4c4c(=O)[nH]c(=O)c4c3c2c1	107
O=c1[nH]c(=O)c2c1c1[nH]c3ccccc3c1c1c(=O)[nH]c(=O)c21 [BIS-IMIDE A]	20
Cc1ccc2[nH]c3c4c(OS(=O)(=O)O)ccc(O)c4c4c(c3c2c1)C(=O)NC4=O	893

Test system: HT-29
Assay: Antiproliferative activity against human HT29 cells […] by microculture tetrazolium assay
Format: functional, cell-based
Summary of the method: as §2

SMILES	IC50 [nM]
CC(C)(C)C(=O)Oc1ccc(O)c2c3c(c4c5ccccc5[nH]c4c12)C(=O)NC3=O	7280
O=C1NC(=O)c2c1c1c(O)ccc(OS(=O)(=O)O)c1c1[nH]c3ccccc3c21	46000
Cc1ccc2[nH]c3c4c(=O)ccc(=O)c4c4c(=O)[nH]c(=O)c4c3c2c1	20600
Cc1ccc2[nH]c3c4c(OS(=O)(=O)O)ccc(O)c4c4c(c3c2c1)C(=O)NC4=O	50000

Molecular target: T1, Proto-oncogene tyrosine-protein kinase Src
Assay: Inhibition of Src
Summary of the method: as §1

SMILES	IC50 [nM]
O=C1NC(=O)c2c1c1[nH]cnc1c1[nH]c3ccccc3c21 [GRANULATIMIDE]	350
